Measurements as given in ChEMBL document CHEMBL4014332, “Multitargeted Imidazoles: Potential Therapeutic Leads for Alzheimer's and Other Neurodegenerative Diseases” (J Med Chem, 2017).

Assays:
[1] = Change in total alpha-tubulin levels in human QBI293 cells at 1 uM after 4 hrs by ELISA relative to control; settings: qbi293, 4 h
Rattus norvegicus = organism: Rattus norvegicus; experiment: Inhibition of 5-LOX-mediated LTB4 production in arachidonic acid-stimulated RBL1 cells at 10 uM preincubated for 2 hrs followed by A23187 induction for 15 mins by LC/MS/MS analysis relative to control
How it was run: (§1)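 RBL-1 cells grown in RPMI/10% FBS, plated 9 × 10⁵ cells/well, held 2 h at 37 °C, then given compound for 2 h (screen at 10 μM, then concentration–response in triplicate). Stimulation was 12 μM A23187 for 15 min. Supernatants were extracted with MeOH/0.01% BHT and LTB₄ quantified by UPLC-MS/MS in negative ion mode.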

Homo sapiens = organism: Homo sapiens; experiment: Induction of microtubule stabilization in human QBI293 cells assessed as increase in acetylated tubulin levels at 1 uM after 4 hrs by ELISA relative to control; type: cell-based
How it was run: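 QBI-293 cells grown in DMEM/10% FBS at 37 °C, 5% CO2, plated 6 × 10⁵ cells/well overnight, then treated with vehicle or compound (1 and 10 μM) for 4 h. Lysis was in RIPA with protease inhibitors, 1 mM PMSF and 1 μM TSA, followed by 100000g spin for 30 min. Acetylated α-tubulin was measured by ELISA on BCA-quantified supernatant, reported as fold change vs DMSO, at least triplicate, t test.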

[2] = Change in total alpha-tubulin levels in human QBI293 cells at 10 uM after 4 hrs by ELISA relative to control; type: cell-based; settings: qbi293, 4 h
How it was run: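 QBI-293 cells grown in DMEM/10% FBS at 37 °C, 5% CO2, plated 6 × 10⁵ cells/well, left overnight, then given vehicle or compound (1 and 10 μM) for 4 h. Cells were lysed in RIPA with protease inhibitors, 1 mM PMSF and 1 μM TSA, then spun at 100000g for 30 min. Total α-tubulin was measured by ELISA, normalized by BCA protein, expressed as fold change vs DMSO, triplicate, two-tailed unpaired t test.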

[3] = Inhibition of 5-LOX-mediated LTB4 production in arachidonic acid-stimulated RBL1 cells preincubated for 2 hrs followed by A23187 induction for 15 mins by LC/MS/MS analysis; settings: Rattus norvegicus, RBL-1; how it was run: as §1
Cyclooxygenase = target: T1, Cyclooxygenase (Rattus norvegicus, UniProt P35355+Q63921); experiment: Inhibition of COX-mediated PGD2/PGE2 production in arachidonic acid-stimulated RBL1 cells preincubated for 2 hrs followed by A23187 induction for 15 mins by LC/MS/MS analysis
T1 sequence (P35355 whole entry): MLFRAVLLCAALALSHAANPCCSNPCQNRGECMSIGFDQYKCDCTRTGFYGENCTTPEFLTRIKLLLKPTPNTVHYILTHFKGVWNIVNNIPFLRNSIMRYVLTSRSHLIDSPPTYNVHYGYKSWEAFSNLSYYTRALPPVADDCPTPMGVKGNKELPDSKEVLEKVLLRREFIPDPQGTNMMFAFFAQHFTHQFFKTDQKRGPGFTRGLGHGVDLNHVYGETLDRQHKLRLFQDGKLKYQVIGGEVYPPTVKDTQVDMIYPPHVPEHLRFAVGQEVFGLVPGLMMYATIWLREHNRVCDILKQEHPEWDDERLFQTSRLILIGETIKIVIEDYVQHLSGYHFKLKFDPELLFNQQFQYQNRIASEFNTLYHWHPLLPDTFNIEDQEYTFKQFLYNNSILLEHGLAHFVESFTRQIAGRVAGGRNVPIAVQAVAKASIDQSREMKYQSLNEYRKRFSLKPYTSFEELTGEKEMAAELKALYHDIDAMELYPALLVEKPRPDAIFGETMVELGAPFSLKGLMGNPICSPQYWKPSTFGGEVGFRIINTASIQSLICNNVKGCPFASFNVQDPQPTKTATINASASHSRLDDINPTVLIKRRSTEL
T1 sequence (Q63921 whole entry): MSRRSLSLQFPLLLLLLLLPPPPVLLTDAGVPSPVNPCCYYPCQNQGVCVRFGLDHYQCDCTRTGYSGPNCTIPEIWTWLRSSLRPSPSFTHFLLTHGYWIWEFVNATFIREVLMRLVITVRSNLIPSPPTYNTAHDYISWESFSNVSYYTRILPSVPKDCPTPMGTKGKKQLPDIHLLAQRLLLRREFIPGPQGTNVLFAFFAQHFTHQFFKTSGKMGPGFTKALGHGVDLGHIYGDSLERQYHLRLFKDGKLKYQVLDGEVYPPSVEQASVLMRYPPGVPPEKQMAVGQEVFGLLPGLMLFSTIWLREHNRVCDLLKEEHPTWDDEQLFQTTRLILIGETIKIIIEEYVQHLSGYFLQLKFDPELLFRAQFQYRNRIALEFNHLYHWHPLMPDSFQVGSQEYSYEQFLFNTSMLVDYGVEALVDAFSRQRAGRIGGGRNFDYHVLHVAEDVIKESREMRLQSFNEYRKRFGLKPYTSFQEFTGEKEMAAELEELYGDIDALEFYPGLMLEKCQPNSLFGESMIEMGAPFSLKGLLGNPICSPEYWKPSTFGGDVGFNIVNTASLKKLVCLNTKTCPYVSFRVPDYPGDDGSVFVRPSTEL
How it was run: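 RBL-1 cells in RPMI/10% FBS, 9 × 10⁵ cells/well, held 2 h, then exposed to compound for 2 h at multiple concentrations in triplicate. Stimulation was 12 μM A23187 for 15 min. Eicosanoids were extracted with MeOH/0.01% BHT, and PGD₂ plus PGE₂ measured by UPLC-MS/MS (negative ion, 351 > 315).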

[4] = Drug uptake in mouse brain at 2 mg/kg, ip administered as cassette dosing after 1 hr by LC-MS/MS method; type: ADME, organism-based; settings: read-out: Drug uptake
How it was run: (§2)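 Groups of three 2–5-month-old CD-1 or B6SJL mice, sexes kept separate, were cassette-dosed i.p. in DMSO at 2 mg/kg with two or three compounds given together. Plasma and brain homogenate levels were measured at a single time point and scaled proportionally up to 5 mg/kg. The brain/plasma ratio was derived from these, reported as mean ± SD.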

[5] = Plasma concentration in mouse at 2 mg/kg, ip administered as cassette dosing after 1 hr by LC-MS/MS method; type: ADME, organism-based; how it was run: as §2
[6] = Ratio of drug level in brain to plasma in mouse at 2 mg/kg, ip administered as cassette dosing; type: ADME, organism-based; settings: read-out: BPR; how it was run: as §2
[7] = Plasma concentration in mouse at 5 mg/kg, ip administered as single dose after 1 hr by LC-MS/MS method; type: ADME, organism-based
How it was run: (§3)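 Groups of three CD-1 or B6SJL mice, 2–5 months old, sexes not mixed, received a single 5 mg/kg i.p. dose in DMSO. Compound was quantified in plasma and brain homogenate at a single time point, and the brain/plasma ratio was derived from these. Values are mean ± SD.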

[8] = Ratio of drug level in brain to plasma in mouse at 5 mg/kg, ip administered as single dose; type: ADME, organism-based; settings: read-out: BPR; how it was run: as §3
[9] = Drug uptake in mouse brain at 5 mg/kg, ip administered as single dose after 1 hr by LC-MS/MS method; type: ADME, organism-based; settings: read-out: Drug uptake; how it was run: as §3

| FC [1] | inhibition (Rattus norvegicus) | fold change (FC) [2] | IC50 [3] | IC50 (Cyclooxygenase) | concentration at 1 h [4] | concentration at 1 h [5] | Kp [6] | concentration at 1 h [7] | Kp [8] | concentration at 1 h [9] | Compound | fold change (FC) (Homo sapiens) | Activity [1] |
| --- | --- | --- | --- | --- | --- | --- | --- | --- | --- | --- | --- | --- | --- |
| 0.4 | 88% | 0.9 |  |  |  |  |  |  |  |  | COc1ccc(F)c(-c2c(Cl)nc(Cl)n2-c2ccc(Cl)cc2)c1F | 5.1 |  |
|  | 76% |  | 13.8 µM | 2.4 µM | 0.7 µM | 0.4 µM | 1.9 |  |  |  | Fc1cccc(F)c1-c1c(Cl)ncn1-c1ccc(Cl)cc1 |  | Non-Toxic |
|  | 40% | 1.2 |  |  |  |  |  |  |  |  | Cc1nc(C)n(-c2ccc(Cl)cc2)c1-c1c(F)cccc1F |  |  |
|  | 46% | 1.2 |  |  |  |  |  |  |  |  | Fc1cccc(F)c1-c1cncn1-c1ccc(Cl)cc1 |  |  |
| 0.9 | 69% | 0.8 |  |  |  |  |  |  |  |  | Cc1ccc(F)c(-c2cnc(Cl)n2-c2ccc(Cl)cc2)c1F |  |  |
| 0.6 | 84% |  |  |  |  |  |  |  |  |  | Cc1nc(Cl)c(-c2c(F)ccc(Cl)c2F)n1-c1ccc(Cl)cc1 | 1.7 |  |
|  | 81% |  |  |  |  |  |  |  |  |  | CCc1nc(Cl)c(-c2c(F)cccc2F)n1-c1ccc(Cl)cc1 | 1.8 | Non-Toxic |
| 0.3 | 38% | 0.6 |  |  |  |  |  |  |  |  | COc1cc(F)c(-c2c(Cl)nc(Cl)n2-c2ccc(Cl)cc2)c(F)c1 | 3.3 |  |
| 0.3 | 88% | 0.6 |  |  |  |  |  |  |  |  | COc1cc(F)c(-c2c(Cl)nc(C)n2-c2ccc(Cl)cc2)c(F)c1 | 7.1 |  |
| 0.8 | 87% |  |  |  |  |  |  |  |  |  | Cc1nc(Cl)c(-c2c(F)cccc2F)n1-c1ccc(Cl)cc1 | 2.5 |  |

Continued, compound first:

| Compound | FC [1] | inhibition (Rattus norvegicus) | fold change (FC) [2] | IC50 [3] | IC50 (Cyclooxygenase) | concentration at 1 h [4] | concentration at 1 h [5] | Kp [6] | concentration at 1 h [7] | Kp [8] | concentration at 1 h [9] | fold change (FC) (Homo sapiens) | Activity [1] |
| --- | --- | --- | --- | --- | --- | --- | --- | --- | --- | --- | --- | --- | --- |
| Fc1ccc(Cl)c(F)c1-c1c(Cl)ncn1-c1ccc(Cl)cc1 |  | 63% |  | 9.5 µM | 2.2 µM |  |  |  | 0.19 µM | 2.1 | 0.4 µM |  | Non-Toxic |
| Fc1ccc(Br)c(F)c1-c1c(Cl)ncn1-c1ccc(Cl)cc1 |  | 78% |  | 7.8 µM | 6.5 µM |  |  |  | 0.26 µM | 0.9 | 0.24 µM |  | Non-Toxic |
| Fc1ccc(F)c(-c2cnc(Cl)n2-c2ccc(Cl)cc2)c1 |  | 96% |  | 2.5 µM | 2.2 µM | 0.2 µM | 0.06 µM | 3.3 |  |  |  |  | Non-Toxic |
| Cc1nc(Cl)c(-c2c(F)ccc(F)c2F)n1-c1ccc(Cl)c(F)c1 | 0.7 | 75% | 0.8 |  |  |  |  |  |  |  |  | 3.9 |  |
| Cc1ncn(-c2ccc(Cl)cc2)c1-c1c(F)ccc(F)c1F |  | 74% | 1.2 | 23.7 µM | 4.7 µM | 0.4 µM | 0.2 µM | 1.9 |  |  |  |  |  |
| C[C@H](Nc1c(-c2c(F)cc(F)cc2F)c(Cl)nc2ncnn12)C(F)(F)F |  |  |  |  |  |  |  |  |  |  |  | 2.5 | Non-Toxic |
| Cc1cc(F)c(-c2c(Cl)ncn2-c2ccc(Cl)cc2)c(F)c1 |  | 75% |  | 11.7 µM | 1.8 µM | 0.3 µM | 0.11 µM | 2.5 |  |  |  |  | Non-Toxic |
| Cc1ncn(-c2ccc(Cl)cc2)c1-c1c(F)ccc(Cl)c1F |  | 71% |  | 13.4 µM | 12.1 µM | 0.6 µM | 0.5 µM | 1.4 |  |  |  |  | Non-Toxic |
| C[C@H](Nc1c(-c2c(F)cc(OCCCN(C)C)cc2F)c(Cl)nc2ncnn12)C(F)(F)F | 0.4 |  | 0.7 |  |  |  |  |  |  |  |  | 6 |  |
| Clc1ccc(-n2cnc(Cl)c2-c2ccccc2)cc1 |  | 71% |  | 12.5 µM | 1 µM | 0.2 µM | 0.08 µM | 2.4 |  |  |  |  | Non-Toxic |
| COc1ccc(-n2c(-c3c(F)cc(F)cc3F)cnc2Cl)cc1 |  | 75% |  | 20.8 µM | 9.8 µM | 0.21 µM | 0.21 µM | 0.9 |  |  |  |  | Non-Toxic |
